Screening data (PubChem BioAssay)
The list is not random: actives were taken first. Their share in the collection is about 3.9%.
M1 PAM – potentiates human M1 receptor response to acetylcholine; CHO-K1 hM1, Fluo-8 calcium fluorescence, ACh EC20; 0% = ACh EC20, 100% = maximal ACh; activation, % at 3 µM; P11229; 360,000 compounds, 0.088% hits; AID 588819; in the data active = activation above about 19%, passing the limit was not always enough
TAAR1 antagonist – antagonists of human TAAR1; CHO RD-HGA16 TAAR1, Fluo-8 calcium fluorescence, antagonist; inhibition, % at 3 µM; 360,000 compounds, 1.5% hits; AID 624466;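 active = inhibition above a per-plate cutoff, the mean inhibition of test compounds on that plate plus 3 SD, cut at about 49% in these data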
Target sequence (Q96RJ0 whole entry, looked up): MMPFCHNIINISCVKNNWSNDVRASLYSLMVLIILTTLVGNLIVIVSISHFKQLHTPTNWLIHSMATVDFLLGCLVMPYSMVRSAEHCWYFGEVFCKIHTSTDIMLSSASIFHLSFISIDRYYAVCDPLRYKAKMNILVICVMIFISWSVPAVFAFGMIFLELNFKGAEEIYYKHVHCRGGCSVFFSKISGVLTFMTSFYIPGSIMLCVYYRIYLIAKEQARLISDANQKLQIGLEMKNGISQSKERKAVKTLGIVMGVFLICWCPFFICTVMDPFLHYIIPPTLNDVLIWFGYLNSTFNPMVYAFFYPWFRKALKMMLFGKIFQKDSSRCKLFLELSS
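Material: RD-HGA16 CHO cells with stable hTAAR1 and Gα16; Dosing: single nominal final test compound concentration of 3 µM; Schedule: seeding 17-24 h prior, 75-min 37 °C, 30-min RT dye loading; Detection: kinetic Fluo-8 calcium fluorescence measurement; Measure: % inhibition from peak post-agonist over basal fluorescence ratio; Benchmarks: vehicle and agonist controls.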
CHRM1 antagonist – blocks human M1 muscarinic receptor; inhibition, % at 3 µM; P11229; 360,000 compounds, 1.3% hits; CHO-K1 hM1, Fluo-8 calcium fluorescence, ACh EC80 antagonist;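 active = percent inhibition above its own plate's cutoff, namely the mean of that plate's compound wells plus 3 SD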;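 note: peak over basal fluorescence ratio during 140 s after agonist addition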
m5-HT2A agonist – agonists of mouse serotonin 5-HT2A receptor (HTR2A). P35363. CHO-K1 mHTR2A beta-arrestin complementation, luminescence; percent of 30 µM serotonin response. activation, % at 7.6 µM. 360,000 compounds, 0.66% hits. AID 624169;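 active = activation above a run cutoff, the mean activation of all tested compounds plus 3 SD, cut at about 14% in these data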
M1 ag – human M1 muscarinic receptor agonism. 360,000 compounds, 0.33% hits. P11229. CHO-K1 hM1, Fluo-8 calcium fluorescence, agonist mode; 0% DMSO, 100% acetylcholine EC100. activation, % at 3 µM;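 active = activation above the run's mean compound activation plus 3 SD, cut at about 16% in these data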;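 note: peak over basal fluorescence ratio within a 140 s kinetic read after compound addition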
TAAR1 agonist – human TAAR1 agonism; activation, % at 3 µM; AID 624467; CHO RD-HGA16 TAAR1, Fluo-8 calcium fluorescence; vehicle wells 0%, saturating PEA agonist 100%; Q96RJ0; 360,000 compounds, 0.99% hits;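 active = activation above the mean activation of all test compounds in the run plus 3 SD, cut at about 38% in these data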
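System: CHO-derived RD-HGA16 cells with stable Gα16 and human TAAR1. Times: 17-24 h plating, Fluo-8 75 min 37 °C, 30 min RT. Measured by: calcium-sensitive Fluo-8 signal, excitation 470-495, emission 515-575 nm. Read-out basis: % activation relative to PEA EC100 response. Control set: DMSO and PEA EC100. Repeats: no replicates (n 1).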
TAAR1 ag confirm – confirmation of human TAAR1 agonists | CHO RD-HGA16 TAAR1, Fluo-8 calcium fluorescence; scaled: DMSO 0%, maximal phenethylamine 100% | shares compounds with TAAR1 agonist | 2,400 compounds, 82% hits | activation, % at 3 µM;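 active = activation above a cutoff set at the run's mean compound activation plus 3 SD, cut at about 39% in these data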
Ga16 ag counter – nonselective agonism, TAAR1 counter-screen; activation, % at 3 µM; CHO-Ga16 parental, Fluo-8 calcium fluorescence; normalized to maximal ATP response, DMSO zero; shares compounds with TAAR1 agonist; AID 651787; 2,400 compounds, 50% hits;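 active = activation above the run cutoff, the mean activation over all tested wells plus 3 SD, cut at about 12% in these data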
TAAR1 desensitize – TAAR1 response desensitization, agonist counter-screen; inhibition, % at 3 µM; 2,400 compounds, 46% hits; shares compounds with TAAR1 agonist; AID 651951; CHO RD-HGA16 hTAAR1, Fluo-8 calcium, beta-PEA response inhibition;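 active = inhibition above the run cutoff, the mean inhibition of all test compounds plus 3 SD, cut at about 49% in these data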;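 note: beta-PEA stimulus applied at its EC80; loss of beta-PEA calcium signal after compound pretreatment read as receptor desensitization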
Ga16 antag count – nonselective Ga16 antagonist in TAAR1 agonist counter-screen | shares compounds with TAAR1 agonist | CHO-Ga16 ATP-induced calcium, Fluo-8 fluorescence | inhibition, % at 3 µM | 2,400 compounds, 39% hits | AID 651952;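 active = inhibition above the plate's mean compound inhibition plus 3 SD, computed per plate, cut at about 22% in these data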
A number is an active result; - = inactive; . = no result given.

SMILES | M1 PAM | TAAR1 antagonist | CHRM1 antagonist | m5-HT2A agonist | M1 ag | TAAR1 agonist | TAAR1 ag confirm | Ga16 ag counter | TAAR1 desensitize | Ga16 antag count
COC(=O)C1=C(C)N(Cc2cccc(C(F)(F)F)c2)C(=NCC2CC2)NC1c1ccc(F)cc1 (configuration not stated) | . | 101.4 | . | . | . | 96.0 | 101.3 | 71.9 | 94.1 | 80.6
CCOC(=O)c1c(CSC(=N)N)n(-c2ccc(C)cc2)c2cc(Br)c(OC(C)=O)cc12 | - | - | - | - | - | 63 | 92 | 59 | 66 | 52
CC(C)C[C@H](NC(=O)N1CCn2c1nc1ccccc12)C(=O)NCCc1ccccc1 | - | - | - | - | - | - | . | . | . | .
CN1C(=O)/C(=C/c2ccccc2OCc2ccc(C(=O)O)cc2)NC1=S | - | - | - | - | - | - | . | . | . | .
Cc1cc(C)c2c(=O)n(CC(=O)NC3CCCC3)sc2n1 | - | - | - | - | - | 57 | 62 | 34 | 59 | 39
CN(CC(=O)Nc1ccccc1Cl)C(=O)c1cc2c(s1)CCCCC2 | - | - | - | - | - | - | . | . | . | .
COc1cccc(Cn2cccc(NC(=O)NC3CCCCC3)c2=O)c1 | - | - | - | - | - | 51 | - | 17 | - | -
COc1ccc(N2C(=O)C3C(c4ccc(C(=O)O)cc4)NC(Cc4ccccc4)(C(=O)O)C3C2=O)c([N+](=O)[O-])c1 (configuration not stated) | - | - | - | - | - | - | . | . | . | .
Cc1ccc(NS(=O)(=O)c2ccc(C(=O)N3CC(C)OC(C)C3)cc2)cc1 (configuration not stated) | - | 57 | - | - | 39 | 127 | 118 | 68 | 61 | 31
COC(=O)Cc1nnn2c1[C@@H](C)[C@@H](c1ccccc1Br)OC[C@H](C)C2 | . | - | . | . | . | - | . | . | . | .
Cc1nn(Cc2ccc(Cl)cc2)c(C)c1NC(=O)c1cc(-c2ccco2)on1 | - | 84.8 | - | - | - | 64.8 | - | 15.7 | 56.2 | 42.5
Cc1cccc(NS(=O)(=O)c2cccc(C(=O)NCCCN3CCOCC3)c2)c1 | - | - | - | - | - | - | . | . | . | .
COC(=O)N1C(=O)[C@@](c2ccccc2)(C2CCCCC2)N1C(=O)OC | - | - | - | - | - | - | . | . | . | .
CC(C)n1cnc2c(NCc3ccccc3)cc(Cc3ccc(F)cc3)cc21 | - | - | - | - | - | 47.1 | - | - | - | -
CC(C)C(OC(=O)c1cccs1)C(=O)NCc1ccccc1 (configuration not stated) | - | - | - | - | - | - | . | . | . | .
CCc1nnc(NC(=O)C2CCCN2C(=O)Nc2ccc(Cl)cc2)s1 (configuration not stated) | - | - | - | - | - | - | . | . | . | .
CCOc1ccc(NS(=O)(=O)c2ccc(C(=O)N3CCCC(C)C3)cc2)cc1 (configuration not stated) | - | 79 | 28 | - | 39 | 114 | 121 | 80 | 84 | 55
CCOC(=O)c1ccc(NC(=O)c2nc[nH]c2C(=O)NCCCCNC(=O)c2[nH]cnc2C(=O)Nc2ccc(C(=O)OCC)cc2)cc1 | - | - | - | - | - | - | . | . | . | .
Cc1ccc(OCC(=O)NNC(=S)NC(=O)C(C)(C)C)c(Br)c1 | - | 106 | - | - | - | 155 | 132 | 109 | 98 | 72
Cc1cc(SCC(=O)NCCCN2CCCC2=O)nc2ccccc12 | - | - | - | - | - | - | . | . | . | .
N#Cc1cccc(NC(=O)Nc2cccs2)c1 | - | - | - | - | - | 57.8 | 74.3 | 15.9 | - | 26.7
COc1ccc(OCCCCn2c(CO)nc3ccccc32)cc1 | - | - | - | - | - | - | . | . | . | .
COCCCNC(=O)c1cc(-c2cccnc2)nc2ccccc12 | - | - | - | - | - | - | . | . | . | .
COc1ccc(/C=C(\NC(=O)c2ccco2)C(=O)NC(Cc2ccccc2)C(=O)O)cc1 (configuration not stated) | - | - | - | - | - | - | . | . | . | .
NC(=O)COC(=O)c1ccccc1Nc1ccc(SC(F)F)cc1 | - | - | - | - | - | 43 | - | - | - | -
SMILES | M1 PAM | TAAR1 antagonist | CHRM1 antagonist | m5-HT2A agonist | M1 ag | TAAR1 agonist | TAAR1 ag confirm | Ga16 ag counter | TAAR1 desensitize | Ga16 antag count
CCN(CC)c1ccc2cc(-c3nc(-c4ccc(OC)cc4)cs3)c(=O)oc2c1 | . | 105 | . | . | . | 451 | 355 | 606 | 89 | 96
Cc1c(Cl)cccc1NC(=O)Nc1ccccc1C(N)=O | - | - | - | - | - | - | . | . | . | .
Oc1cc2c(cc1CN1CCc3ccccc3C1)OCO2 | - | - | - | - | - | 69 | - | - | - | -
O=c1c2nnn(-c3ccc(Cl)cc3)c2ncn1Cc1ccccn1 | - | 86 | - | - | - | 476 | - | - | - | -
COc1cc(OC)c2c(-c3ccccc3)cc(=O)oc2c1C(CCN1CCCCC1)c1ccc2c(c1)OCO2 (configuration not stated) | - | - | - | - | - | 43 | 45 | 12 | - | -
Cc1ccc(/C=N/NC(=O)c2nnn(-c3nonc3N)c2-c2ccc3c(c2)OCO3)s1 | - | - | - | - | 25.0 | 81.7 | 97.2 | 60.9 | - | -
Cc1cccc(C)c1NC1=NC2(CCCCC2)N=C(N)N1 | - | - | - | - | - | - | . | . | . | .
Cc1cc(C)c2c(=O)n(CC(=O)Nc3cccc(Cl)c3C)sc2n1 | - | 86 | - | - | 17 | 103 | 96 | 72 | 89 | 75
CCOc1ccc(N(CC(=O)N2CCCCCC2)S(=O)(=O)c2ccc(F)cc2)cc1 | - | - | - | - | - | - | . | . | . | .
CC(=O)C1=C(O)C(=O)N(CCc2ccccc2)C1c1ccccc1[N+](=O)[O-] (configuration not stated) | - | - | - | - | - | 67 | 62 | - | - | -
N#Cc1cnc(NN)nc1 | - | - | - | - | - | - | . | . | . | .
NS(=O)(=O)c1ccc(NC(=O)c2cc(-c3cccs3)nc3ccccc23)cc1 | - | - | - | - | - | - | . | . | . | .
O=S(=O)(Nc1ccncc1)c1ccc(Cl)cc1 | - | - | - | - | - | - | . | . | . | .
COc1ccc(CCNC(=O)CS(=O)(=O)Cc2nc(-c3ccccc3Cl)oc2C)cc1OC | - | - | - | - | - | - | . | . | . | .
O=C(CN1C(=O)NC2(CCCc3ccccc32)C1=O)N1CCN(c2cccc(C(F)(F)F)c2)CC1 (configuration not stated) | - | - | - | - | - | - | . | . | . | .
